Laboratory results: ChEMBL document CHEMBL1122508, “Conjugates of catecholamines. 1. N-alkyl-functionalized carboxylic acid congeners and amides related to isoproterenol” (1983)

Test system: S49
Assay: In vitro biological activity against accumulation of cAMP in S49 cells as relative activity expressed as ratio of KA for isoproterenol to KA for the compound
Assay type: functional, Mus musculus
Outline: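 Wild-type S-49 mouse lymphoma cells resuspended at 2–2.5 × 10^6/mL in DME (13.3 g/L), 20 mM Hepes pH 7.4, 0.1% BSA. Preincubated 10 min at 37 °C without drug, then 6 min with compound; stopped on ice, pellets boiled, cAMP measured by competitive binding. K_A taken from cAMP vs log concentration; ratio uses isoproterenol K_A run at the same time. Each K_A averages ≥3 determinations, each in triplicate.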

Row | Compound | Relative activity
1 | CC(CCCCC(=O)Nc1ccc(C(F)(F)F)cc1)NCC(O)c1ccc(O)c(O)c1.Cl (stereo unspecified) | 11000
2 | CC(CCCC(=O)O)NCC(O)c1ccc(O)c(O)c1 (stereo unspecified) | 0.00068
3 | Cc1ccc(NC(=O)CCC(C)NCC(O)c2ccc(O)c(O)c2)cc1.Cl (stereo unspecified) | 0.71
4 | CC(CCCCC(=O)NC1CCCCC1)NCC(O)c1ccc(O)c(O)c1.Cl (stereo unspecified) | 0.17
5 | CC(CCCCC(=O)Nc1cccc(C(F)(F)F)c1)NCC(O)c1ccc(O)c(O)c1.Cl (stereo unspecified) | 0.98
6 | CC(CCC(=O)O)NCC(O)c1ccc(O)c(O)c1 (stereo unspecified) | 0.00016
7 | CC(CCCCC(=O)O)NCC(O)c1ccc(O)c(O)c1 (stereo unspecified) | 0.00097
8 | Cc1ccc(N(C)C(=O)CCCCC(C)NCC(O)c2ccc(O)c(O)c2)cc1.Cl (stereo unspecified) | 73
9 | CCCCNC(=O)CCCCC(C)NCC(O)c1ccc(O)c(O)c1.Cl (stereo unspecified) | 0.25
10 | COc1ccc(NC(=O)CCCCC(C)NCC(O)c2ccc(O)c(O)c2)cc1.Cl (stereo unspecified) | 3.1
11 | CC(CCCCCC(=O)O)NCC(O)c1ccc(O)c(O)c1 (stereo unspecified) | 0.00083
12 | Cc1ccc(NC(=O)CCCCC(C)NCC(O)c2ccc(O)c(O)c2)cc1.Cl (stereo unspecified) | 54
13 | CC(CCCCC(=O)Nc1ccccc1C(F)(F)F)NCC(O)c1ccc(O)c(O)c1.Cl (stereo unspecified) | 0.00025
14 | Cc1ccc(NC(=O)CCCC(C)NCC(O)c2ccc(O)c(O)c2)cc1.Cl (stereo unspecified) | 0.36
15 | Cc1ccc(NC(=O)CCCCCC(C)NCC(O)c2ccc(O)c(O)c2)cc1.Cl (stereo unspecified) | 0.11
16 | CCCCc1ccc(NC(=O)CCCCC(C)NCC(O)c2ccc(O)c(O)c2)cc1.Cl (stereo unspecified) | 3200
